Laboratory results reported in ChEMBL document CHEMBL3407461 (J Med Chem, 2014).

What was measured:
[1] = target: T1, Adenosine receptor A1 (Homo sapiens) (UniProt P30542); test: Displacement of [3H]R-PIA from human recombinant A1 adenosine receptor expressed in CHO cells at 10 uM after 60 mins by liquid scintillation counting; assay type: cell-based
T1 sequence (whole entry): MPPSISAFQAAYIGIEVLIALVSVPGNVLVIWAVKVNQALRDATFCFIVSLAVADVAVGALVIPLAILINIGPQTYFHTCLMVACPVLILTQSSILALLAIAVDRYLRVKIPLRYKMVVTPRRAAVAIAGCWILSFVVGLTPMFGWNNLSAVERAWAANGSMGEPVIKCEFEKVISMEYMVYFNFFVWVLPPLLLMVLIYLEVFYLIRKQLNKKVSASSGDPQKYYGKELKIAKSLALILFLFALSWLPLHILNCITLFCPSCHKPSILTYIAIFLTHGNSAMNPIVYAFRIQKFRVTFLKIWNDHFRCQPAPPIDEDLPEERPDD

[2] = target: Adenosine receptor A2a (Homo sapiens) (UniProt P29274); test: Displacement of [3H]CGS21680 from human recombinant A2A adenosine receptor expressed in HEK293 cells at 10 uM after 60 mins by liquid scintillation counting; assay type: cell-based
Mus musculus [3] = test: Antinociceptive activity in chronic constriction injury neutropathic pain CD-1 mouse model assessed as time for peak protection at 3 umol/kg, po; assay type: functional
How it was run: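 Male CD-1 mice (25−30 g), chronic constriction injury of left sciatic nerve (Bennett model) under isoflurane. Dosed by gavage (3 μmol/kg, 0.2 mL) at peak mechano-allodynia on day 7; vehicle 10% DMSO in 0.5% methylcellulose. Paw withdrawal threshold (g) measured on the ipsilateral hind paw from 30 min to 5 h post dose. Expressed as % reversal, mean ± SEM over n animals.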

Mus musculus [4] = test: Antinociceptive activity in chronic constriction injury neutropathic pain CD-1 mouse model assessed as maximum protection on ipsilateral hind paw at 3 umol/kg, po after 30 mins to 5 hrs post dose relative to control; assay type: functional; conditions: CD-1, po
Mus musculus [5] = test: Antinociceptive activity in chronic constriction injury neutropathic pain CD-1 mouse model at 3 umol/kg, po after 3 hrs post dose relative to control; assay type: functional
CHO = test: Selectivity ratio of Ki for mouse A3 adenosine receptor expressed in HEK293 cells to Ki for human recombinant A3 adenosine receptor expressed in CHO cells; assay type: cell-based
[6] = target: T2, Adenosine receptor A1 (Mus musculus) (UniProt Q60612); test: Displacement of [125I]I-AB-MECA from mouse A1 adenosine receptor expressed in HEK293 cells at 10 uM after 60 mins by liquid scintillation counting
T2 sequence (whole entry): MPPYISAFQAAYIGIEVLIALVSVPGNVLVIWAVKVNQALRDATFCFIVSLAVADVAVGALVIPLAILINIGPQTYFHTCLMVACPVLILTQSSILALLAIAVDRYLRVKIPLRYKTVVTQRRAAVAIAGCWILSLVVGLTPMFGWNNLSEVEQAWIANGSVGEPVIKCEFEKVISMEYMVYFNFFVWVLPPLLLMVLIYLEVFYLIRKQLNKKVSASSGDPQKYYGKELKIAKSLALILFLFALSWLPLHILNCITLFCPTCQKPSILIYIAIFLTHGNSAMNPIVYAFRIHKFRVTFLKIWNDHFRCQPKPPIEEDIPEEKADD

[7] = target: Voltage-gated inwardly rectifying potassium channel KCNH2 (Homo sapiens, UniProt Q12809); test: Inhibition of human ERG by PDSP screening
[8] = target: Adenosine receptor A2a (Mus musculus) (UniProt Q60613); test: Displacement of [3H]CGS21680 from mouse A2A adenosine receptor expressed in HEK293 cells at 10 uM after 60 mins by liquid scintillation counting; assay type: cell-based
[9] = target: T3, Adenosine receptor A3 (Mus musculus) (UniProt Q61618); test: Agonist activity at mouse A3 adenosine receptor expressed in HEK293 cells assessed as inhibition of forskolin-stimulated cAMP production after 15 mins relative to control; assay type: functional, cell-based
T3 sequence (whole entry): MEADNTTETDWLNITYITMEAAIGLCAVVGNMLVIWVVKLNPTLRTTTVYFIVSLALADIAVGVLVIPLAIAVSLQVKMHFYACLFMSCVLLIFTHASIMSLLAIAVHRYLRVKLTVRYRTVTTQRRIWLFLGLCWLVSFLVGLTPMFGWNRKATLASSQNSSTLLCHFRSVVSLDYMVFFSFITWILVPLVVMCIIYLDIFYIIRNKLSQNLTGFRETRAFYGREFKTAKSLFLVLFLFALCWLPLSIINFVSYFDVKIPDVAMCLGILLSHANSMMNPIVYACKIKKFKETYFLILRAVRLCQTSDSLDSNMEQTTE
How it was run: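 2 × 10^5 cells/tube, coincubated with forskolin 10 μM plus ligand for 15 min at 37 °C with shaking. Stopped with HCl. cAMP in supernatant measured by competitive binding.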

Adenosine receptor A2a (Homo sapiens), sequence (P29274 whole entry): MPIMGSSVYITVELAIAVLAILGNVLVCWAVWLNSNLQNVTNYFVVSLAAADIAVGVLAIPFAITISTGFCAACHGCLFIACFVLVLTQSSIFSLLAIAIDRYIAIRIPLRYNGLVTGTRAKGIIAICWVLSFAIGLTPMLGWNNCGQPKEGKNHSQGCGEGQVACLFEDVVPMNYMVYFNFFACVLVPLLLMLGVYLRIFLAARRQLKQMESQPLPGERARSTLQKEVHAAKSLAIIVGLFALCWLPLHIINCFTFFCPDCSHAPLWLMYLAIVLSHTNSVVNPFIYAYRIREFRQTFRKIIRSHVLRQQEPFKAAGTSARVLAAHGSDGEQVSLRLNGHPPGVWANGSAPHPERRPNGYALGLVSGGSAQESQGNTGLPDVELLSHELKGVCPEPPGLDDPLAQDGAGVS
Voltage-gated inwardly rectifying potassium channel KCNH2, sequence (Q12809 whole entry): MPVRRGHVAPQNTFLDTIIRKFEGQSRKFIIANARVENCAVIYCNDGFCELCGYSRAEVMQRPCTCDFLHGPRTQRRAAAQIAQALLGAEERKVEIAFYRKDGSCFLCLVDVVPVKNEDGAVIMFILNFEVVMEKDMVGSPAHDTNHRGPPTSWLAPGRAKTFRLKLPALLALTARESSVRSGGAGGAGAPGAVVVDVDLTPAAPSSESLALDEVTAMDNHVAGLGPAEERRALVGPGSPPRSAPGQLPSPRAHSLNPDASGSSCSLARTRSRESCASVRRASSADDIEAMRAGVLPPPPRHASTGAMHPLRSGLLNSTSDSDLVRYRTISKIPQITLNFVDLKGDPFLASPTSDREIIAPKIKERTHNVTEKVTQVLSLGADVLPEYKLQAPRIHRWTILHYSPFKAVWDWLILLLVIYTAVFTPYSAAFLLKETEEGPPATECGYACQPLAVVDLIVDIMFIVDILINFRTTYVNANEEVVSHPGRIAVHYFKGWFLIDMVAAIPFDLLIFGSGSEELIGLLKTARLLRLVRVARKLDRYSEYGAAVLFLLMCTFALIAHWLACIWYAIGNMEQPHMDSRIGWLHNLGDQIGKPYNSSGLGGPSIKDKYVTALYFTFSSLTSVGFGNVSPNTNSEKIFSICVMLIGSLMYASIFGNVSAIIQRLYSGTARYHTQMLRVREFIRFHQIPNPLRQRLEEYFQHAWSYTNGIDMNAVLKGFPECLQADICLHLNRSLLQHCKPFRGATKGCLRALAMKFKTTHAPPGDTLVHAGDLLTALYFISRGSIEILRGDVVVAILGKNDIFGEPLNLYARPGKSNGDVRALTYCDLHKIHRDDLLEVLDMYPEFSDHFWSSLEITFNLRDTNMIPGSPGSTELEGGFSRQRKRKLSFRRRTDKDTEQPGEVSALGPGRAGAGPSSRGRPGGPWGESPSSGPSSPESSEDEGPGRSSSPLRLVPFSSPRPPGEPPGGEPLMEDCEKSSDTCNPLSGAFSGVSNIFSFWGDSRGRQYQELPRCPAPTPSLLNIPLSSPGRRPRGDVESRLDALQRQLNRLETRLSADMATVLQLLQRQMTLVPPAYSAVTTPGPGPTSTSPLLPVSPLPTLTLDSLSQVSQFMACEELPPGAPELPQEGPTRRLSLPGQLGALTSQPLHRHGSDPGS
Adenosine receptor A2a (Mus musculus), sequence (Q60613 whole entry): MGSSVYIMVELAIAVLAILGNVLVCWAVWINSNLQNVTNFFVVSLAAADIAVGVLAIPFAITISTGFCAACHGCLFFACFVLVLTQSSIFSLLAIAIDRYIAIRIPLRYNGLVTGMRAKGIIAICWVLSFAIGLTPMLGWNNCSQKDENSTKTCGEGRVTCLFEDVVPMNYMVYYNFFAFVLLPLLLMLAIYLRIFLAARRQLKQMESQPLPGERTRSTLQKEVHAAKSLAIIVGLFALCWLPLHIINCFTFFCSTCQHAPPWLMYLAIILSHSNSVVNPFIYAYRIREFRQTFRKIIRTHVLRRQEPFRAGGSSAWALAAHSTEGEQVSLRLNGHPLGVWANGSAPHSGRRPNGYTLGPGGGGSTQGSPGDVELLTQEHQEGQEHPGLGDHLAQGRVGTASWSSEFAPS

SMILES	inhibition [1]	inhibition [2]	Time (Mus musculus [3])	Emax at 3 µmol/kg (Mus musculus [4])	Activity (Mus musculus [5])	Ratio Ki (CHO)	inhibition [6]	IC50 [7]	inhibition [8]	Imax [9]
CNC(=O)[C@@]12C[C@@H]1[C@@H](n1cnc3c(NC)nc(C#Cc4cccnn4)nc31)[C@H](O)[C@@H]2O	11%	13%	0.5 h							
CNC(=O)[C@@]12C[C@@H]1[C@@H](n1cnc3c(NC)nc(C#Cc4ccsc4)nc31)[C@H](O)[C@@H]2O	11%	3%	0.5 h							
CNC(=O)[C@@]12C[C@@H]1[C@@H](n1cnc3c(NC)nc(C#Cc4cc(C)c(C)o4)nc31)[C@H](O)[C@@H]2O	15%	21%	1 h							
CNC(=O)[C@@]12C[C@@H]1[C@@H](n1cnc3c(NC)nc(C#Cc4ncccn4)nc31)[C@H](O)[C@@H]2O	25%	27%	0.5 h	92.3%						
CNC(=O)[C@@]12C[C@@H]1[C@@H](n1cnc3c(NC)nc(C#Cc4ccc(-c5ccccc5)cc4)nc31)[C@H](O)[C@@H]2O	18%	21%	1 h	57.7%	14.3%					
CNC(=O)[C@@]12C[C@@H]1[C@@H](n1cnc3c(NC)nc(C#Cc4ccccc4F)nc31)[C@H](O)[C@@H]2O	20%		0.5 h	56%	9.8%					
CNC(=O)[C@@]12C[C@@H]1[C@@H](n1cnc3c(NC)nc(C#Cc4ccc(Cl)cc4)nc31)[C@H](O)[C@@H]2O	13%		0.5 h	40.4%	4.6%					
CNC(=O)[C@@]12C[C@@H]1[C@@H](n1cnc3c(NC)nc(C#Cc4nccs4)nc31)[C@H](O)[C@@H]2O	31%	8%	1 h	53.2%	12.7%					
CNC(=O)[C@@]12C[C@@H]1[C@@H](n1cnc3c(NC)nc(C#CC4CC4)nc31)[C@H](O)[C@@H]2O	38%	15%	1 h	54.6%	19.1%					
CNC(=O)[C@@]12C[C@@H]1[C@@H](n1cnc3c(NC)nc(C#Cc4ccccc4Cl)nc31)[C@H](O)[C@@H]2O	22%		0.5 h	27.5%	10.6%	> 30				
CNC(=O)[C@@]12C[C@@H]1[C@@H](n1cnc3c(NC)nc(C#Cc4cccc(C(F)(F)F)c4)nc31)C(O)C2O (single isomer, unassigned)	10%	12%	0.5 h							
CNC(=O)[C@H]1O[C@@H](n2cnc3c(NCc4cccc(I)c4)ncnc32)[C@H](O)[C@@H]1O [IB-MECA]			1 h	94.1%	38.7%					
CNC(=O)[C@@]12C[C@@H]1[C@@H](n1cnc3c(NC)nc(C#Cc4cc[nH]n4)nc31)[C@H](O)[C@@H]2O	30%	19%	0.5 h							
CNC(=O)[C@@]12C[C@@H]1[C@@H](n1cnc3c(NC)nc(C#Cc4cccc(OC)c4)nc31)[C@H](O)[C@@H]2O	8%	26%	0.5 h							
CNC(=O)[C@@]12C[C@@H]1[C@@H](n1cnc3c(NC)nc(C#Cc4cc5ccccc5o4)nc31)[C@H](O)[C@@H]2O	13%	18%	1 h	87.4%						
CNC(=O)[C@@]12C[C@@H]1[C@@H](n1cnc3c(NC)nc(C#Cc4ccc(OC)cc4)nc31)[C@H](O)[C@@H]2O	10%	24%	0.5 h							
CNC(=O)[C@@]12C[C@@H]1[C@@H](n1cnc3c(NC)nc(C#CC4CCCCC4)nc31)[C@H](O)[C@@H]2O	15%	45%	1 h	64.1%						
CNC(=O)[C@@]12C[C@@H]1[C@@H](n1cnc3c(NCc4cccc(Cl)c4)nc(C#Cc4ccc(F)c(F)c4)nc31)[C@H](O)[C@@H]2O			1 h		23.7%		16%	12.2 µM		
CNC(=O)[C@@]12C[C@@H]1[C@@H](n1cnc3c(NC)nc(C#Cc4ccc(CO)cc4)nc31)[C@H](O)[C@@H]2O	16%	11%	1 h							
CNC(=O)[C@@]12C[C@@H]1[C@@H](n1cnc3c(NC)nc(C#Cc4ccncc4)nc31)[C@H](O)[C@@H]2O	15%	2%	1 h							
CNC(=O)[C@@]12C[C@@H]1[C@@H](n1cnc3c(NC)nc(C#Cc4cccnc4)nc31)[C@H](O)[C@@H]2O	16%	12%	0.5 h							
CCc1ccc(C#Cc2nc(NC)c3ncn([C@H]4[C@H](O)[C@H](O)[C@]5(C(=O)NC)C[C@H]45)c3n2)o1	18%	4%	1 h							
CNC(=O)[C@@]12C[C@@H]1[C@@H](n1cnc3c(NC)nc(C#Cc4ccccn4)nc31)[C@H](O)[C@@H]2O	13%		0.5 h	31.8%	0%					
CNC(=O)[C@@]12C[C@@H]1[C@@H](n1cnc3c(NC)nc(C#Cc4cccs4)nc31)[C@H](O)[C@@H]2O	25%	20%	1 h	100%			47%		3%	28%
CNC(=O)[C@@]12C[C@@H]1[C@@H](n1cnc3c(NC)nc(C#Cc4ccc(F)cc4)nc31)[C@H](O)[C@@H]2O	27%		1 h	72%	10.4%	> 30				
CNC(=O)[C@@]12C[C@@H]1[C@@H](n1cnc3c(NC)nc(C#Cc4cccc(F)c4)nc31)[C@H](O)[C@@H]2O	14%		1 h	46.3%	12.4%					
CNC(=O)[C@@]12C[C@@H]1[C@@H](n1cnc3c(NC)nc(C#Cc4ccccc4)nc31)[C@H](O)[C@@H]2O	18%		0.5 h	44.1%	5%					
CNC(=O)[C@@]12C[C@@H]1[C@@H](n1cnc3c(NC)nc(C#Cc4ccccc4OC)nc31)[C@H](O)[C@@H]2O	12%	20%	1 h	64.3%						
